“And” between values parts separate entries of the source, which are not always exact repeats. Equal values may be shown once.
How the values were obtained:
L1210 [1] = assay: Compound was evaluated in vivo for antitumor activity after intraperitoneal administration against L1210(935) for tumor free survivors at an optimal dose of 0.1 mg/kg/injection at 1-4 day schedule.; format: functional, Mus musculus
Outline: (§1)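 L1210 leukemia, maintained in DBA/2 mice, was given ip as 10⁵ cells on day 0 to F1 hybrid or strain-of-origin mice over 18 g, in groups of 8. Dosing was ip from day 1, and mortality was checked daily. Median day of death counts dying mice only. %ILS = 100×(treated − control median day of death)/control median. Tumor-free survivors were counted on day 60. Weight change is g/mouse at nadir.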

[2] = Compound was evaluated in vivo for antitumor activity against Lewis Lung cercinoma after injecting the compound intravenously for optimal dose; format: functional, Mus musculus
Outline: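 Lewis lung carcinoma: 10^6 cells implanted im into C57Bl/6-derived hosts. Drug given iv on days 5, 9 and 13, 10 mice per group. Median tumor burden and weight nadir recorded. Survivors were killed on day 19, and their lungs were fixed in Fekete solution so that macroscopic metastases could be counted.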

M5076 = assay: Compound was evaluated in vivo for antitumor activity against M5076 after injecting the compound intravenously for percent T/C; format: functional, Mus musculus
P388 [3] = assay: Compound was evaluated in vivo for antitumor activity after intraperitoneal administration against P388 (1313) for median day of death at an optimal dose of 0.5 mg/kg/injection; format: functional, Mus musculus
P388 [4] = assay: Compound was evaluated in vivo for antitumor activity after intraperitoneal administration against P388 (1313) for % increase in life span at an optimal dose of 0.4 mg/kg/injection; format: functional; conditions: Mus musculus, P388, ip
L1210 [5] = assay: Compound was evaluated in vivo for antitumor activity after intraperitoneal administration against L1210(935) for median day of death at an optimal dose of 0.125 mg/kg/injection at 1,4,7,11day schedule.; format: functional, Mus musculus; outline: as §1
L1210 [6] = assay: Compound was evaluated in vivo for antitumor activity after intraperitoneal administration against L1210(935)for % increase in life span at an optimal dose of 0.1 mg/kg/injection at 1-4 day schedule.; format: functional; conditions: Mus musculus, L1210, ip; outline: as §1
P388 [7] = assay: Compound was evaluated in vivo for antitumor activity after intraperitoneal administration against P388/L-PAM(12) for median day of death at an optimal dose of 0.75 mg/kg/injection; format: functional, Mus musculus
P388 [8] = assay: Compound was evaluated in vivo for antitumor activity after intraperitoneal administration against P388/L-PAM(14) for change in body weight at an optimal dose of 0.25 mg/kg/injection at 1,4,7,11 day schedule.; format: functional, Mus musculus
L1210 [9] = assay: Compound was evaluated in vivo for antitumor activity after intraperitoneal administration against L1210(935) for mortality range at an optimal dose of 0.5 mg/kg/injection at 1 day schedule.; format: functional, Mus musculus; outline: as §1
P388 [10] = assay: Compound was evaluated in vivo for antitumor activity after intraperitoneal administration against P388 (1313) for tumor free survivors at an optimal dose of 0.2 mg/kg/injection; format: functional, Mus musculus
P388 [11] = assay: Compound was evaluated in vivo for antitumor activity after intraperitoneal administration against P388/L-PAM(14) for total dose at an optimal dose of 0.5 mg/kg/injection at one day schedule.; format: functional, Mus musculus
P388 [12] = assay: Compound was evaluated in vivo for antitumor activity after intraperitoneal administration against P388 (1313) for median day of death at an optimal dose of 0.2 mg/kg/injection; format: functional, Mus musculus
P388 [13] = assay: Compound was evaluated in vivo for antitumor activity after intraperitoneal administration against P388 (1313) for % increase in life span at an optimal dose of 0.5 mg/kg/injection; format: functional; conditions: Mus musculus, P388, ip
P388 [14] = assay: Compound was evaluated in vivo for antitumor activity after intraperitoneal administration against P388/L-PAM(14) for total dose at an optimal dose of 0.125 mg/kg/injection at 1,4,7,11 day schedule.; format: functional, Mus musculus
L1210 [15] = assay: Compound was evaluated in vivo for antitumor activity after intraperitoneal administration against L1210(935) for median day of death at an optimal dose of 0.1 mg/kg/injection at 1-4 day schedule.; format: functional, Mus musculus; outline: as §1
L1210 [16] = assay: Compound was evaluated in vivo for antitumor activity after intraperitoneal administration against L1210(935) for median day of death at an optimal dose of 0.25 mg/kg/injection at 1,4,7,11day schedule.; format: functional, Mus musculus; outline: as §1
P388 [17] = assay: Compound was evaluated in vivo for antitumor activity after intraperitoneal administration against P388/L-PAM(14) for median day of death at an optimal dose of 0.125 mg/kg/injection at 1,4,7,11 day schedule.; format: functional, Mus musculus
P388 [18] = assay: Compound was evaluated in vivo for antitumor activity after intraperitoneal administration against P388/L-PAM(14) for % increase in life span at an optimal dose of 0.4 mg/kg/injection at 1,2,3,4 day schedule.; format: functional; conditions: Mus musculus, P388, ip
P388 [19] = assay: Compound was evaluated in vivo for antitumor activity after intraperitoneal administration against P388 (1313) for mortality range at an optimal dose of 0.2 mg/kg/injection; format: functional, Mus musculus
P388 [20] = assay: Compound was evaluated in vivo for antitumor activity after intraperitoneal administration against P388 (1303) for mortality range at an optimal dose of 0.75 mg/kg/injection; format: functional, Mus musculus
P388 [21] = assay: Compound was evaluated in vivo for antitumor activity after intraperitoneal administration against P388 (1313) for change in body weight at an optimal dose of 0.2 mg/kg/injection; format: functional, Mus musculus
B16 = assay: Compound was evaluated in vivo for antitumor activity against B16 melanoma 1 after injecting the compound intravenously for toxicity related death.; format: functional, Mus musculus
L1210 [22] = assay: Compound was evaluated in vivo for antitumor activity after intraperitoneal administration against L1210(935) for total dose at an optimal dose of 0.5 mg/kg/injection at 1 day schedule.; format: functional, Mus musculus; outline: as §1
P388 [23] = assay: Compound was evaluated in vivo for antitumor activity after intraperitoneal administration against P388 (1313) for median day of death at an optimal dose of 0.4 mg/kg/injection; format: functional, Mus musculus
P388 [24] = assay: Compound was evaluated in vivo for antitumor activity after intraperitoneal administration against P388 (1313) for change in body weight at an optimal dose of 0.4 mg/kg/injection; format: functional, Mus musculus
P388 [25] = assay: Compound was evaluated in vivo for antitumor activity after intraperitoneal administration against P388 (1313) for change in body weight at an optimal dose of 0.25 mg/kg/injection; format: functional, Mus musculus
[26] = Compound was evaluated in vivo for antitumor activity against colon adenocarcinoma 38 after injecting the compound intravenously for toxicity related death.; format: functional, Mus musculus
[27] = Compound was evaluated in vivo for antitumor activity against Glasgow osteogenic sarcoma after injecting the compound intravenously for toxicity related death.; format: functional, Mus musculus
Outline: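 Glasgow osteogenic sarcoma in C57Bl/6-derived hosts: 30-60 mg fragments implanted sc by trocar on day 0. Drug given iv on days 3, 6 and 9, 7 mice per group. Tumors measured by caliper. Median tumor burden recorded on day 10. Body weight change per mouse recorded at nadir. Toxicity-related deaths counted.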

P388 [28] = assay: Compound was evaluated in vivo for antitumor activity after intraperitoneal administration against P388 (1303) for % increase in life span at an optimal dose of 0.75 mg/kg/injection; format: functional; conditions: Mus musculus, P388, ip

With CN(C)CCCNc1ncnc2c1C(=O)C(N1CC1)=C(N1CC1)C2=O as the compound, how does the Survivors (L1210 [1]) read?
Its Survivors is 0.

And the Optimal dose [2]?
Its Optimal dose is 0.4 mg/kg and 0.2 mg/kg.

And the T/C (M5076)?
Its T/C is 58%.

What about the “Median day of death” value (P388 [3]) of the same compound?
Its value is 25.

What about the ILS at 0.4 mg/kg (P388 [4]) of the same compound?
Its ILS at 0.4 mg/kg is 91%.

And the “Median day of death” value (L1210 [5])?
Its value is 13.

And the ILS at 0.1 mg/kg (L1210 [6])?
Its ILS at 0.1 mg/kg is 27%.

What about the “Median day of death” value (P388 [7]) of the same compound?
The value was 15.5.

What about the “Change in body weight” value (P388 [8]) of the same compound?
The value was 0.9 g mouse-1.

What about the Mortality (L1210 [9]) of the same compound?
The Mortality was 16 days.

And the Survivors (P388 [10])?
Its Survivors is 0.

What about the Total dose (P388 [11]) of the same compound?
The Total dose was 0.5 mg/kg.

And the “Median day of death” value (P388 [12])?
The value was 19.5.

What about the ILS at 0.5 mg/kg (P388 [13]) of the same compound?
Its ILS at 0.5 mg/kg is 108%.

What about the Total dose (P388 [14]) of the same compound?
The Total dose was 0.5 mg/kg.

What about the “Median day of death” value (L1210 [15]) of the same compound?
The value was 14.

What about the “Median day of death” value (L1210 [16]) of the same compound?
Its value is 13.

And the “Median day of death” value (P388 [17])?
The value was 15.5.

And the ILS at 0.4 mg/kg (P388 [18])?
The ILS at 0.4 mg/kg was 43%.

And the Optimal dose (P388 [19])?
The Optimal dose was 28 mg/kg.

And the Mortality (P388 [20])?
Its Mortality is 65 days.

What about the “Change in body weight” value (P388 [21]) of the same compound?
The value was 1.3 g mouse-1.

What about the Toxicity (B16) of the same compound?
The Toxicity was 0.

And the Total dose (L1210 [22])?
The Total dose was 0.5 mg/kg.

And the “Median day of death” value (P388 [23])?
Its value is 23.

And the “Change in body weight” value (P388 [24])?
The value was -0.9 g mouse-1.

And the “Change in body weight” value (P388 [25])?
Its value is 2.4 g mouse-1.

And the Toxicity [26]?
Its Toxicity is 0.

What about the Toxicity [27] of the same compound?
Its Toxicity is 0.

And the ILS at 0.75 mg/kg (P388 [28])?
Its ILS at 0.75 mg/kg is 68%.

From ChEMBL document CHEMBL1125740, “Heterocyclic quinones. 17. A new in vivo active antineoplastic drug: 6,7-bis(1-aziridinyl)-4-[[3-(N,N-dimethylamino)propyl]amino]-5,8- quinazolinedione” (J Med Chem, 1991)
